Laboratory results published in ChEMBL document CHEMBL1629439, “High-throughput identification of antibacterials against methicillin-resistant Staphylococcus aureus (MRSA) and the transglycosylase” (Bioorg Med Chem, 2010).
≈ marks a conversion by molar mass, not a printed value. Calls of active or inactive are those of the source. The rule behind the calls is not given here.

What was measured:
[1] = Inhibition of transglycosylase in Staphylococcus aureus isolate Sa-OXA-R2 assessed as inhibition of NBD- labelled lipid II polymerization
How it was run: (§1)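 100 µM NBD-labelled lipid II incubated 30 min with full-length PBP (EC, SA or Mtb) and 10 ng/µl N-acetylmuramidase in 50 mM Tris-HCl pH 8.0, 10 mM MgCl2, 0.1% Triton X-100, 10% DMSO, 15% MeOH. Supernatant run on anion-exchange HPLC with 20 mM–0.5 M ammonium acetate gradient. Inhibition calculated from substrate peak-area percentage. IC50 determined. S. aureus strains share one SA enzyme.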

Staphylococcus aureus [2] = test: Antimicrobial activity against methicillin-resistant Staphylococcus aureus ATCC 33592 after 18 to 24 hrs by alamar blue assay; assay type: functional
How it was run: (§2)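 Broth microdilution per NCCLS standard, Mueller-Hinton broth, 8-point twofold dilutions; exponentially growing cells at 5 10^5 cells/ml with compound, 18–24 h at 37 C; 20% Alamar blue added, fluorescence read; MIC90 taken as lowest concentration preventing at least 90% growth.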

[3] = Inhibition of transglycosylase in Staphylococcus aureus ATCC 29213 assessed as inhibition of NBD- labelled lipid II polymerization; how it was run: as §1
[4] = Inhibition of Mycobacterium tuberculosis transglycosylase assessed as inhibition of NBD- labelled lipid II polymerization
How it was run: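 Full-length PBP incubated 30 min with 100 µM NBD-labelled lipid II, 10 ng/µl N-acetylmuramidase in 50 mM Tris-HCl pH 8.0, 10 mM MgCl2, 0.1% Triton X-100, 10% DMSO, 15% MeOH; supernatant on anion-exchange HPLC, ammonium acetate gradient (20 mM–0.5 M); inhibition from substrate peak area percentage.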

[5] = Displacement of fluorescein-labeled moenomycin from transglycosylase in Escherichia coli ATCC […] assessed as inhibition of lipid II polymerization after 30 mins by fluorescence anisotropy binding assay; design: species or system Staphylococcus aureus
How it was run: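 Full-length bifunctional PBP (TGase) at 10 µg/ml mixed with 100 nM fluorescent moenomycin in 10 mM Tris, 100 mM NaCl, pH 8.0, in 1536-well plates. 1 µl of 1 mM compound stock added. 10 µM moenomycin and 2.5% DMSO served as positive and negative controls. After 30 min, drop in fluorescence anisotropy read. Ki derived from Kd and IC50. Same SA enzyme serves all S. aureus strains.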

[6] = Inhibition of transglycosylase in Staphylococcus aureus isolate NTUH4722 assessed as inhibition of NBD- labelled lipid II polymerization; how it was run: as §1
Staphylococcus aureus [7] = test: Antimicrobial activity against methicillin-resistant Staphylococcus aureus isolate NTUH4722 after 18 to 24 hrs by alamar blue assay; assay type: functional; how it was run: as §2
[8] = Inhibition of transglycosylase in Staphylococcus aureus ATCC 33592 assessed as inhibition of NBD- labelled lipid II polymerization; how it was run: as §1
[9] = system: Mycolicibacterium smegmatis; test: Antimicrobial activity against Mycobacterium smegmatis BCRC 11565 after 18 to 24 hrs by alamar blue assay; assay type: functional
How it was run: (§3)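 Broth microdilution per NCCLS in Mueller-Hinton broth, 8-point twofold dilutions, 384-well format. Exponential-phase cells at 5 × 10^5 cells/ml incubated with compound 18–24 h at 37 °C, then 20% Alamar blue added and fluorescence read. MIC90 taken as the lowest concentration preventing at least 90% bacterial growth.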

Staphylococcus aureus [10] = test: Antimicrobial activity against wild-type Staphylococcus aureus ATCC 29213 after 18 to 24 hrs by alamar blue assay; conditions: for MIC90: Staphylococcus aureus, ATCC 29213
[11] = Displacement of fluorescein-labeled moenomycin from Mycobacterium tuberculosis transglycosylase assessed as inhibition of lipid II polymerization after 30 mins by fluorescence anisotropy binding assay
How it was run: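 Full-length bifunctional PBP (10 µg/ml) with 100 nM fluorescein-labelled moenomycin in 10 mM Tris, 100 mM NaCl, pH 8.0; compound added from 1 mM stocks; 30 min incubation, anisotropy decrease read; 10 µM moenomycin and 2.5% DMSO controls. For dose series, Ki derived from probe Kd and IC50.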

Staphylococcus aureus [12] = test: Antimicrobial activity against oxacillin- and methicillin-resistant Staphylococcus aureus isolate Sa-OXA-R2 after 18 to 24 hrs by alamar blue assay; assay type: functional; how it was run: as §2
[13] = Inhibition of transglycosylase in Escherichia coli ATCC […] assessed as inhibition of NBD- labelled lipid II polymerization; how it was run: as §1
Escherichia coli [14] = test: Antimicrobial activity against Escherichia coli ATCC […] after 18 to 24 hrs by alamar blue assay; assay type: functional; how it was run: as §3
Bacillus subtilis = test: Antimicrobial activity against Bacillus subtilis ATCC 23857 after 18 to 24 hrs by alamar blue assay; assay type: functional; how it was run: as §3
Serratia marcescens = test: Antimicrobial activity against Serratia marcescens ATCC 14756 after 18 to 24 hrs by alamar blue assay; assay type: functional; how it was run: as §3
Acinetobacter baumannii = test: Antimicrobial activity against Acinetobacter baumannii ATCC 49139 after 18 to 24 hrs by alamar blue assay; assay type: functional; how it was run: as §3
[15] = system: Stenotrophomonas maltophilia; test: Antimicrobial activity against Stenotrophomonas maltophilia ATCC 13637 after 18 to 24 hrs by alamar blue assay; assay type: functional; how it was run: as §3
Pseudomonas aeruginosa = test: Antimicrobial activity against Pseudomonas aeruginosa ATCC 25619 after 18 to 24 hrs by alamar blue assay; assay type: functional; how it was run: as §3
[16] = Inhibition of transglycosylase assessed as inhibition of NBD- labelled lipid II polymerization; how it was run: as §1
Escherichia coli [17] = test: Displacement of fluorescein-labeled moenomycin from transglycosylase in Escherichia coli ATCC […] assessed as inhibition of lipid II polymerization at 100 uM after 30 mins by fluorescence anisotropy binding assay
Staphylococcus aureus [18] = test: Antimicrobial activity against Staphylococcus aureus ATCC 29213 after 18 to 24 hrs by alamar blue assay
[19] = Staphylococcus aureus, ATCC 33592
[20] = Mycolicibacterium smegmatis, BCRC 11565
[21] = Serratia marcescens, ATCC 14756, read-out: MIC
[22] = Acinetobacter baumannii, ATCC 49139, read-out: MIC
[23] = Stenotrophomonas maltophilia, ATCC 13637, read-out: MIC
[24] = Pseudomonas aeruginosa, ATCC 25619, read-out: MIC

| SMILES | IC50 [1] | MIC90 (Staphylococcus aureus [2]; [19]) | IC50 [3] | Ki [5] | IC50 [6] | MIC90 (Staphylococcus aureus [7]) | IC50 [8] | MIC90 [9, 20] | MIC90 (Staphylococcus aureus [10]) | MIC90 (Staphylococcus aureus [12]) | IC50 [13] | MIC90 (Escherichia coli [14]; Escherichia coli) | MIC (Bacillus subtilis) | MIC (Serratia marcescens; [21]) | MIC (Acinetobacter baumannii; [22]) | MIC [15, 23] | MIC (Pseudomonas aeruginosa; [24]) | IC90 [16] | also measured |
| --- | --- | --- | --- | --- | --- | --- | --- | --- | --- | --- | --- | --- | --- | --- | --- | --- | --- | --- | --- |
| C=C(C/C=C(\C)CCC=C(C)C)CCC(C)(C)/C=C/CC/C(C)=C/CO[C@@H](COP(=O)(O)O[C@H]1O[C@H](C(N)=O)[C@@](C)(O)[C@H](OC(N)=O)[C@H]1O[C@@H]1O[C@H](CO[C@@H]2O[C@H](CO)[C@@H](O)[C@H](O)[C@H]2O)[C@@H](O[C@@H]2O[C@H](C)[C@@H](O[C@@H]3O[C@H](C(=O)NC4=C(O)CCC4=O)[C@H](O)[C@H](O)[C@H]3O)[C@H](O)[C@H]2NC(C)=O)[C@H](O)[C@H]1NC(C)=O)C(=O)O [MOENOMYCIN A] | 0.034 µM | 11 µM (≈ 17.4 µg/mL) | 0.034 µM | 1.1 µM | 0.034 µM | 33 µM (≈ 52.2 µg/mL) | 0.034 µM | 2.5 µM (≈ 3.96 µg/mL) | 3 µM (≈ 4.75 µg/mL) | 33 µM (≈ 52.2 µg/mL) | 0.028 µM | 160 µM (≈ 253 µg/mL) | – | – | – | – | – | – | IC50 [4]: 0.05 µM; Ki [11]: 9.8 µM |
| CCc1ccc2oc(-c3cccc(NC(=O)c4ccc([N+](=O)[O-])o4)c3)nc2c1 | – | 0.5 µM (≈ 0.189 µg/mL) | – | 98 µM | – | 1 µM (≈ 0.377 µg/mL) | – | 0.5 µM (≈ 0.189 µg/mL) | 1 µM (≈ 0.377 µg/mL) | 1 µM (≈ 0.377 µg/mL) | 30.3 µM | > 512 µM | 0.06 µg/mL (≈ 0.159 µM) | 32 µg/mL (≈ 84.8 µM) | 12 µg/mL (≈ 31.8 µM) | 32 µg/mL (≈ 84.8 µM) | 128 µg/mL (≈ 339 µM) | – | – |
| O=C(c1ccc(Cl)cc1)c1ccc(Oc2ccc(Cl)cc2)c(NC(=O)c2cc(I)cc(I)c2O)c1 | 9.3 µM | 5.5 µM (≈ 4.02 µg/mL) | 9.3 µM | 68 µM | 9.3 µM | 11 µM (≈ 8.03 µg/mL) | 9.3 µM | 44 µM (≈ 32.1 µg/mL) | 11 µM (≈ 8.03 µg/mL) | 11 µM (≈ 8.03 µg/mL) | 2.1 µM | > 512 µM | < 0.03 µg/mL | 16 µg/mL (≈ 21.9 µM) | 16 µg/mL (≈ 21.9 µM) | 16 µg/mL (≈ 21.9 µM) | 16 µg/mL (≈ 21.9 µM) | < 25 µM | – |
| Cc1ccc(C(C)C)c(Oc2ccccc2NC(=O)c2cc(I)cc(I)c2O)c1 | 27.8 µM | 3.3 µM (≈ 2.02 µg/mL) | 27.8 µM | 98 µM | 27.8 µM | 1.6 µM (≈ 0.981 µg/mL) | 27.8 µM | 13 µM (≈ 7.97 µg/mL) | 6.5 µM (≈ 3.99 µg/mL) | 13 µM (≈ 7.97 µg/mL) | 7.2 µM | > 512 µM | < 0.03 µg/mL | 16 µg/mL (≈ 26.1 µM) | 16 µg/mL (≈ 26.1 µM) | 16 µg/mL (≈ 26.1 µM) | 16 µg/mL (≈ 26.1 µM) | < 25 µM | – |
| Cc1ccc(C(C)C)c(Oc2cc(Cl)ccc2NC(=O)c2cc(Br)cc(Br)c2O)c1 | 19.6 µM | 1.8 µM (≈ 0.997 µg/mL) | 19.6 µM | – | 19.6 µM | 1.8 µM (≈ 0.997 µg/mL) | 19.6 µM | 3.6 µM (≈ 1.99 µg/mL) | 1.8 µM (≈ 0.997 µg/mL) | 0.45 µM (≈ 0.249 µg/mL) | 2.7 µM | > 512 µM | < 0.03 µg/mL | 16 µg/mL (≈ 28.9 µM) | 16 µg/mL (≈ 28.9 µM) | 16 µg/mL (≈ 28.9 µM) | 16 µg/mL (≈ 28.9 µM) | < 25 µM | Activity (Escherichia coli [17]): inactive |
| O=C(Nc1ccc(Cl)c(C(=O)c2ccc(Cl)cc2)c1)c1cc(Cl)ccc1O | – | – | – | – | – | – | – | – | – | – | – | – | < 0.03 µg/mL | 16 µg/mL (≈ 38 µM) | 16 µg/mL (≈ 38 µM) | 16 µg/mL (≈ 38 µM) | 16 µg/mL (≈ 38 µM) | 100 µM | MIC (Staphylococcus aureus [2]): 4 µg/mL (≈ 9.51 µM); MIC (Staphylococcus aureus [2]; Staphylococcus aureus, ATCC 33592, read-out: MIC): 4 µg/mL (≈ 9.51 µM); MIC (Staphylococcus aureus [18]): 4 µg/mL (≈ 9.51 µM); MIC [9]: 0.5 µg/mL (≈ 1.19 µM); MIC ([9]; Mycolicibacterium smegmatis, BCRC 11565, read-out: MIC): 0.5 µg/mL (≈ 1.19 µM); MIC (Staphylococcus aureus [10]): >4 µg/mL; MIC (Serratia marcescens): 16 µg/mL (≈ 38 µM); MIC (Acinetobacter baumannii): 16 µg/mL (≈ 38 µM); MIC [15]: 16 µg/mL (≈ 38 µM); MIC (Escherichia coli [14]): 8 µg/mL (≈ 19 µM); MIC (Escherichia coli [14]; Escherichia coli, read-out: MIC): 8 µg/mL (≈ 19 µM); MIC (Pseudomonas aeruginosa): 16 µg/mL (≈ 38 µM) |
